Activity calls are given as the source filed them. The rule behind the calls is not given here.
Experiments:
Rat2 [1] = assay: Induction of increase in Ras-GTP level in Rat2 cells expressing human […] at 100 nM; type: functional, cell-based
Method in brief: (§1)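 Rat2 fibroblasts (DMEM, 10% FBS) stably carrying retroviral pBabePuro, empty or with human RasGRP1 cDNA, exposed 10 min to 100 nM DAG analogue or DMSO vehicle. Ras-GTP measured by Ras-binding-domain pulldown with pan-Ras immunoblot; phospho-Erk p44/p42 and total Ras by immunoblot.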

Thymocyte [2] = assay: Activation of ERK in knockout mouse RasGRP1- mutant thymocytes; type: functional, cell-based
Method in brief: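 Thymocytes isolated in RPMI 1640 with 10% FBS from young wild-type or RasGRP1 knockout mice, given DMSO or DAG analogue for 10 min, then lysed and immunoblotted for phospho-Erk p44/p42.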

[3] = biological target: T1, RAS guanyl-releasing protein 1 (Homo sapiens) (UniProt O95267); assay: Induction of translocation of RasGRP1 to plasma membrane in HEK293 cells; type: cell-based
T1 sequence (whole entry): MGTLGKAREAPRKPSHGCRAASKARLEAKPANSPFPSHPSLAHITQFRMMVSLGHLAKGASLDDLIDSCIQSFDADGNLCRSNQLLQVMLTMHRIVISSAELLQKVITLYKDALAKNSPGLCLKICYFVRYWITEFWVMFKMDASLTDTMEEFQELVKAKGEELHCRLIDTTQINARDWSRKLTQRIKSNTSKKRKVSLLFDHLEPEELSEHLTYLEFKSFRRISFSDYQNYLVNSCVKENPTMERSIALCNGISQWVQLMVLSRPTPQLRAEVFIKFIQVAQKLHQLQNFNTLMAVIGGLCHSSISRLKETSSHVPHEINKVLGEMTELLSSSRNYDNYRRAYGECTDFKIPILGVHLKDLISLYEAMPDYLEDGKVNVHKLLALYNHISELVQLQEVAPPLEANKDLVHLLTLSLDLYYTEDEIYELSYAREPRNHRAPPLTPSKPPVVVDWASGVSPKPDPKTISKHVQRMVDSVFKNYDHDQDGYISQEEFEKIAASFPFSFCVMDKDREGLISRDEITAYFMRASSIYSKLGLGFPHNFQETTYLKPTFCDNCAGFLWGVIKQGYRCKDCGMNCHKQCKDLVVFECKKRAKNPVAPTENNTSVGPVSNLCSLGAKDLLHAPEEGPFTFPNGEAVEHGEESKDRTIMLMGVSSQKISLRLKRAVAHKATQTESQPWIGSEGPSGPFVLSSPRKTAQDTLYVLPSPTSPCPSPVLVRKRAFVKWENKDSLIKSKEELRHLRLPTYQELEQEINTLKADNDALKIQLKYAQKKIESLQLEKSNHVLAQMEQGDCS
Method in brief: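 HEK-293 cells on glass coverslips transfected with 5 μg pEF-GFP-RasGRP1 (or pEF-GFP), after 48 h given 100 nM DAG analogue or DMSO for 10 min at 37 °C, fixed in 4% paraformaldehyde; GFP location imaged by confocal microscopy, at least five 0.45 μm slices per cell.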

Thymocyte [4] = assay: Activation of ERK in wild type mouse thymocytes at 100 nM; type: functional, cell-based
Method in brief: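 Wild-type mouse thymocytes (RPMI 1640, 10% FBS) exposed 10 min to DAG analogue at 100, 10 or 1 nM, then lysed; phospho-Erk p44/p42 detected by immunoblot.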

Rat2 [5] = assay: Accumulation of Ras-GTP level in Rat2 cells expressing empty pBabePuro vector; type: functional, cell-based; settings: Rattus norvegicus; method in brief: as §1
Lymphocyte [6] = assay: Induction of T cell activation marker CD69 expression in concanavalin-A activated CD4+ mouse spleen lymphocytes; type: functional, tissue-based
Jurkat = assay: Induction of T cell activation marker CD69 expression in Jurkat T cells at 100 nM; type: functional, cell-based; settings: Homo sapiens
Method in brief: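 Jurkat T cells kept in RPMI with 10% FBS, incubated overnight with 100 nM DAG analogue or DMSO, fixed in 2% paraformaldehyde, stained with PE-anti-CD69, surface CD69 read by FACS.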

Lymphocyte [7] = assay: Induction of T cell activation marker CD69 expression in concanavalin-A activated CD8+ mouse spleen lymphocytes; type: functional, tissue-based
PBL = assay: Induction of T cell activation marker CD69 expression in PBL cells; type: functional, cell-based; settings: Homo sapiens
Method in brief: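 Human peripheral blood lymphocytes from a healthy donor, isolated on Ficoll-hypaque, treated immediately overnight in RPMI with 100 nM DAG analogue or DMSO; fixed in 2% paraformaldehyde, co-stained for CD4 (FITC) and CD69 (PE), analysed by flow cytometry.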

Row | Structure (SMILES) | Activity (Rat2 [1]) | Activity (Thymocyte [2]) | Activity [3] | Activity (Thymocyte [4]) | Activity (Rat2 [5]) | Activity (Lymphocyte [6]) | Activity (Jurkat) | Activity (Lymphocyte [7]) | Activity (PBL)
1 | CCCCCCCCCCCCCC(=O)O[C@@H]1[C@@H](C)[C@@]2(O)[C@@H](C=C(CO)C[C@]3(O)C(=O)C(C)=C[C@@H]23)[C@@H]2C(C)(C)[C@]12OC(C)=O | Active | inactive | Active | Active | inactive | Active | Active | Active | Active
2 | CCCCCCCC(=O)O[C@H]1/C(=C/C(=O)OC)CC2C[C@H]([C@H](O)CC)OC(=O)C[C@H](O)C[C@@H]3CCC[C@H](C[C@H]4CCO[C@H](/C=C/C(C)(C)[C@]1(O)O2)O4)O3 | Active | inactive | Active | Active | inactive | Active | Active | Active | Active
3 | CCCCCCCC(=O)O[C@H]1/C(=C/C(=O)OC)CC2C[C@H]([C@@H](CC)OC)OC(=O)C[C@H](O)C[C@@H]3CCC[C@H](C[C@H]4CCO[C@H](/C=C/C(C)(C)[C@]1(O)O2)O4)O3 | Active | inactive | Active | Active | inactive | Active | Active | Active | Active
